Assay results as given in paper PMC12584159 (Clinical and Translational Science, 2025).
Like-named read-outs stand apart in the source and are kept apart here.

Columns and labels:
[1] = first‐generation gepants; cited from earlier work
[2] = Plasma pharmacokinetics of atogepant; type: in vivo, human
How it was run: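 Fasted healthy men received a single oral 50 mg ¹⁴C dose. Blood was sampled pre-dose to 168 h, then every 72 h until discharge criteria or Day 29. Samples were centrifuged at ≥2500 g for 10 min at ~4°C, and plasma was stored at −70°C. K₂EDTA plasma was assayed by validated LC–MS/MS (1–1000 ng/mL), with BLQ set to zero. Noncompartmental analysis used actual times; ratios were taken to plasma total radioactivity.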

[3] = Urinary excretion of atogepant and renal clearance; type: in vivo, human; details: mean ± SD; for Proportion of administered dose excreted in urine as atogepant (parent drug): LC–MS/MS, urine up to 360 h post‐dose
How it was run: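 Urine was collected pre-dose and over 0–4, 4–8, 8–12, 12–24 h, then 24-h intervals until discharge criteria or study end, and stored at −20°C. Atogepant was measured by validated LC–MS/MS (1–1000 ng/mL), with BLQ set to zero. Radioactivity was measured by combustion/LSC. Ae0–t, CLR and fraction of dose excreted were computed.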

[4] = Mass balance: total radioactivity recovered in urine and feces; type: in vivo, human; details: N = 6, mean ± SD; for Proportion of radioactive dose excreted in urine (total radioactivity): through last specimen collection
How it was run: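 Healthy men received a single oral 50 mg (~200 μCi) ¹⁴C dose in PEG400/Ora-Sweet solution after a ≥10-h fast. Urine was collected in intervals and all feces during confinement; feces were weighed and homogenized. Pre-dose feces set background. Total radioactivity was measured by combustion/LSC, with BLQ (urine <89 dpm/mL, feces <81 dpm/g) set to zero. Collection continued until discharge criteria or Day 29.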

[5] = Metabolite profiling in plasma, urine and feces; type: in vivo, human; details: for Feces %DE (dose excreted): feces 0–312 h [n = 1], 0–120 h [n = 3], 0–96 h [n = 2]; for Urine %DE (dose excreted): urine 0–24 h
How it was run: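 After a single oral 50 mg ¹⁴C dose, plasma was pooled by Hamilton AUC scheme and extracted with acetonitrile. Urine (0–24 h) was pooled by sample weight, and fecal homogenates with ≥2% dose were acetonitrile-extracted. Profiling used HPLC with radiometric detection and high-resolution MS. Metabolite % was taken from radiochromatogram peak areas. Individual plasma through 312 h was also assayed for M23 by LC–MS/MS.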

Safety/tolerability = type: in vivo, human; details: single 50 mg dose
How it was run: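 Safety was monitored in all dosed participants after a single 50 mg oral dose, covering AEs (MedDRA 20.1 or newer), physical exam, 12-lead ECG, vital signs, hematology, coagulation, chemistry and urinalysis. ECG and vitals were taken on Day 1; labs and vitals on Day 2. TEAEs were new or worsening AEs within 30 days of dosing.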

[6] = Phase 3, placebo 1.8%, cited from earlier work
[7] = single 10–60 mg dose; healthy Japanese and White adults; cited from earlier work
[8] = simian chronic toxicology studies; ref internal data; cited from earlier work
CYP3A4, CYP2D6 = details: human liver microsomes; cited from earlier work
human CGRP receptor = details: preclinical studies; cited from earlier work
[9] = test system: organic anion transporting polypeptide (OATP); details: cited from earlier work
P‐glycoprotein (P‐gp) = details: cited from earlier work
[10] = test system: breast cancer resistance protein (BCRP); details: cited from earlier work
[11] = cited from earlier work
[12] = cited from earlier work; remark: listed apart in the source
[13] = plasma, single oral 50 mg, N = 6, mean ± SD

In the case of O=C(N[C@@H]1CC[C@@H](c2cccc(F)c2F)CN(CC(F)(F)F)C1=O)N1CCC(n2c(=O)[nH]c3ncccc32)CC1 [telcagepant], the “Liver toxicity in clinical trials” value [1] is listed as “liver toxicity concerns”.
For C[C@@H]1[C@H](c2c(F)ccc(F)c2F)C[C@H](NC(=O)c2cnc3c(c2)C[C@@]2(C3)C(=O)Nc3ncccc32)C(=O)N1CC(F)(F)F [Atogepant], the “Time after dosing up to which atogepant plasma concentrations were measurable” value ([2]; LOQ 1 ng/mL) was “up to 120 h”, the AUC(0-inf) ([2]; male, human, plasma, po, 50 mg) was 2220 ± 966 ng·h/mL and the AUC(0-t) ([2]; male, human, plasma, po, 50 mg) was 2180 ± 960 ng·h/mL. For the same compound, the Cmax ([2]; male, human, plasma, po, 50 mg) was 367 ± 189 ng/mL, the half-life ([2]; male, human, plasma, po, 50 mg) was 18.5 ± 11.9 h and the “AUC0–t, atogepant/total radioactivity ratio” value [2, 13] was 0.776 ± 0.167. The “AUC0–∞, atogepant/total radioactivity ratio” value [2, 13] was 0.728 ± 0.172, the “C max, atogepant/total radioactivity ratio” value [2, 13] was 0.997 ± 0.286 and the “AUC0–∞, atogepant/total radioactivity ratio” value ([2]; plasma, single oral 50 mg, N = 6, mean ± SD, listed as atogepant) was ~ 0.75. The “T max, atogepant” value ([2]; plasma, single oral 50 mg, N = 6, median (range)) was 1 (0.98–2.98) hours, the “Proportion of administered dose excreted in urine as atogepant (parent drug)” value ([3]; N = 6) was 4.84% ± 1.63% and the “Proportion of administered dose excreted in urine as atogepant (parent drug)” value ([3]; N = 6, listed as atogepant) was “Approximately 5%”. The “Urine excretion, atogepant/total radioactivity ratio” value ([3]; N = 6) was 0.605 ± 0.109, the “CLR (renal clearance), atogepant” value ([3]; single oral 50 mg, N = 6) was 1.18 ± 0.33 L/h and the “Urine Ae0–t (total urine atogepant excretion)” value ([3]; up to 360 h post‐dose) was 2.42 ± 0.82 mg. The “Proportion of radioactive dose excreted in feces (total radioactivity)” value ([4]; through last specimen collection (336 h, 14 days)) was 81%, the “Proportion of radioactive dose excreted in urine (total radioactivity)” value [4] was 8% and the “Proportion of radioactive dose excreted in urine (total radioactivity)” value ([4]; listed as atogepant) was ~ 8%. For the same compound, the Disproportionate human metabolites ([5]; comparison of this study to in vivo rat and monkey studies) was “no disproportionate human metabolites”, the “Feces %DE (dose excreted)” value ([5]; mean ± SD, ND = not detected or < 1% of dose or AUC0–t, listed as Parent) was 42.2 ± 4.2% and the “Feces %DE (dose excreted)” value ([5]; mean ± SD, ND = not detected or < 1% of dose or AUC0–t, listed as parent drug) was 42%. For the same compound, the dose excreted ([5]; human, feces, oral, 50 mg, Share of fecal radioactivity recovery, unabsorbed drug, biliary excretion, and/or intestinal secretion) was roughly 52%, the “Plasma %AUC0–t (percent of radioactive exposure)” value ([5]; pooled plasma 0–36 h (0–24 h for one participant), HPLC‐RAD, N = 6, mean ± SD, ND = not detected or < 1% of dose or AUC0–t) was 84.7 ± 9.2% and the “Urine %DE (dose excreted)” value ([5]; N = 6, mean ± SD, ND = not detected or < 1% of dose or AUC0–t) was 5%. The “Urine %DE (dose excreted)” value ([5]; N = 6, mean ± SD, ND = not detected or < 1% of dose or AUC0–t, listed as Parent) was 5.21 ± 1.69%, the Tolerability (Safety/tolerability; healthy males N = 6) was “well‐tolerated” and the “ALT or AST elevations” value (Safety/tolerability; healthy participants N = 6) was “no ALT or AST elevations observed”. The “Proportion of patients with ALT and AST elevations ≥ 3× upper limit of normal” value ([6]; atogepant 10 mg/day) was 0.9%, the “Proportion of patients with ALT and AST elevations ≥ 3× upper limit of normal” value ([6]; atogepant 30 mg/day) was 0.9% and the “Proportion of patients with ALT and AST elevations ≥ 3× upper limit of normal” value ([6]; atogepant 60 mg/day) was 0.4%. The “CLR (renal clearance)” value [7] was 0.9 to 1.5 L/h, the “No‐observed‐adverse‐effect level” value [8] was 300 mg/kg and the Enzymes metabolizing atogepant (CYP3A4, CYP2D6) was “predominantly metabolized via CYP3A4 with minor involvement of CYP2D6”. The “Affinity, potency and selectivity for the receptor” value (human CGRP receptor) was “high affinity, potency, and selectivity”, the “Substrate of OATP” value [9] was “substrate” and the “Substrate of P‐gp” value (P‐glycoprotein (P‐gp)) was “substrate”. For the same compound, the “Substrate of BCRP” value [10] was “substrate”, the “Effect of quinidine (strong P‐gp inhibitor) on atogepant exposure” value ([11]; clinical DDI study) was “no clinically relevant increase in atogepant exposure” and the “Effect of co‐administration on atogepant exposure” value ([11]; multiple‐dose rifampin (strong CYP3A4 and P‐gp inducer)) was “significantly decreased atogepant exposure”. For the same compound, the “Effect of co‐administration on atogepant exposure” value ([11]; single‐dose rifampin (OATP inhibitor), healthy participants) was “significantly increased atogepant exposure”, the “Accumulation with daily dosing” value [12] was “does not accumulate with daily dosing” and the “Bioavailability, tablet vs. PEG solution dosing” value [12] was “higher with tablet vs. PEG solution dosing”.
For O=C(CN1C(=O)C2(CCCC2)NC[C@H]1c1cc(F)cc(F)c1)Nc1ccc2c(c1)C[C@@]1(C2)C(=O)Nc2ncccc21 [MK‐3207], the “Liver toxicity in clinical trials” value [1] is listed as “liver toxicity concerns”.
